Results reported in ChEMBL document CHEMBL3580532, “Deconins A-E: Cuparenic and Mevalonic or Propionic Acid Conjugates from the Basidiomycete Deconica sp. 471” (J Nat Prod, 2015).
Active and inactive are the calls of the source.

Tests used:
Pseudomonas aeruginosa [1] = test: Antimicrobial activity against Pseudomonas aeruginosa DSM50071 assessed as inhibition of microbial growth incubated for 24 to 48 hrs by serial dilution assay; assay type: functional, organism-based
Method in brief: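 Broth serial dilution in EBS medium (0.5% peptone, 0.5% glucose, 0.1% meat extract, 0.1% yeast extract, 50 mM HEPES, pH 7.0). Compound stock (1 mg/mL in MeOH) was dried in the first row, then the bacterium was added as a 1:100 inoculum:medium mix. Twofold dilutions covered 66.7 to 0.1 μg/mL. Plates were shaken at 600 rpm, 30 °C, for 24–48 h. MIC was the lowest concentration with no visible growth.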

Candida albicans [2] = test: Antimicrobial activity against Candida albicans DSM1665 assessed as inhibition of microbial growth up to 67 ug/ml incubated for 24 to 48 hrs by serial dilution assay; assay type: functional, organism-based
Method in brief: (§1)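 Yeasts and fungi were tested by serial dilution in MYC medium (1.0% phytone peptone, 1.0% glucose, 50 mM HEPES, pH 7.0). Compound from a 1 mg/mL MeOH stock was dried in row A, then inoculum at 1:100 in medium was added and diluted 1:1 down the plate (66.7 to 0.1 μg/mL). Incubation was 30 °C, 600 rpm shaking, 24−48 h. MIC is the lowest concentration with no visible growth.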

Pseudomonas aeruginosa [3] = test: Antimicrobial activity against Pseudomonas aeruginosa DSM50071 assessed as inhibition of microbial growth up to 67 ug/ml incubated for 24 to 48 hrs by serial dilution assay; assay type: functional, organism-based
Method in brief: (§2)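 Broth microdilution in EBS medium (peptone, glucose, meat and yeast extract, 50 mM HEPES, pH 7.0). A 1 mg/mL MeOH stock was dried in the first row, then pathogen diluted 1:100 in medium was added and serially diluted 1:1 (66.7 to 0.1 μg/mL tested). Plates were shaken at 600 rpm, 30 °C, for 24−48 h. MIC is the lowest concentration preventing visible growth; blank wells served as negative control.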

Escherichia coli [4] = test: Antimicrobial activity against Escherichia coli DSM1116 assessed as inhibition of microbial growth up to 67 ug/ml incubated for 24 to 48 hrs by serial dilution assay; assay type: functional, organism-based; method in brief: as §2
Micrococcus luteus [5] = test: Antimicrobial activity against Micrococcus luteus DSM1790 assessed as inhibition of microbial growth up to 67 ug/ml incubated for 24 to 48 hrs by serial dilution assay; assay type: functional, organism-based; method in brief: as §2
[6] = system: Schizosaccharomyces pombe; test: Antimicrobial activity against Schizosaccharomyces pombe DSM70572 assessed as inhibition of microbial growth up to 67 ug/ml incubated for 24 to 48 hrs by serial dilution assay; assay type: functional, organism-based; method in brief: as §1
Mucor hiemalis [7] = test: Antimicrobial activity against Mucor hiemalis DSM2656 […] assessed as inhibition of microbial growth incubated for 24 to 48 hrs by serial dilution assay; assay type: functional; method in brief: as §1
[8] = system: Chromobacterium violaceum; test: Antimicrobial activity against Chromobacterium violaceum DSM30191 assessed as inhibition of microbial growth up to 67 ug/ml incubated for 24 to 48 hrs by serial dilution assay; assay type: functional, organism-based; method in brief: as §2
Bacillus subtilis [9] = test: Antimicrobial activity against Bacillus subtilis DSM10 assessed as inhibition of microbial growth incubated for 24 to 48 hrs by serial dilution assay; assay type: functional; method in brief: as §2
Wickerhamomyces anomalus [10] = test: Antimicrobial activity against Pichia anomala DSM6766 assessed as inhibition of microbial growth up to 67 ug/ml incubated for 24 to 48 hrs by serial dilution assay; assay type: functional, organism-based; method in brief: as §1
L929 = test: Cytotoxicity against mouse L929 cells incubated for 5 days by MTT assay; assay type: cell-based; conditions: L929, 120 h
Method in brief: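 L929 mouse fibroblasts were grown in EBM-2 with 10% FBS at 37 °C under 10% CO₂. Serial dilutions from a 1 mg/mL MeOH stock were added to cell suspension (50 000/mL) and incubated 5 days. Read-out was MTT with absorbance at 590 nm. IC₅₀ (50% growth inhibition versus control) was taken from dose−response curves; methanol was the negative control.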

Staphylococcus aureus [11] = test: Antimicrobial activity against Staphylococcus aureus DSM346 assessed as inhibition of microbial growth incubated for 24 to 48 hrs by serial dilution assay; assay type: functional; method in brief: as §2
Bacillus subtilis [12] = test: Antimicrobial activity against Bacillus subtilis DSM10 assessed as inhibition of microbial growth up to 67 ug/ml incubated for 24 to 48 hrs by serial dilution assay; assay type: functional, organism-based; method in brief: as §2
Staphylococcus aureus [13] = test: Antimicrobial activity against Staphylococcus aureus DSM346 assessed as inhibition of microbial growth up to 67 ug/ml incubated for 24 to 48 hrs by serial dilution assay; assay type: functional, organism-based; method in brief: as §2
Mucor hiemalis [14] = test: Antimicrobial activity against Mucor hiemalis DSM2656 […] assessed as inhibition of microbial growth up to 67 ug/ml incubated for 24 to 48 hrs by serial dilution assay; assay type: functional, organism-based; method in brief: as §1
[15] = system: Schizosaccharomyces pombe; test: Antimicrobial activity against Schizosaccharomyces pombe DSM70572 assessed as inhibition of microbial growth incubated for 24 to 48 hrs by serial dilution assay; assay type: functional, organism-based
Method in brief: (§3)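 Broth serial dilution in MYC medium (1.0% phytone peptone, 1.0% glucose, 50 mM HEPES, pH 7.0). Compound stock (1 mg/mL in MeOH) was dried in the first row, then the yeast was added as a 1:100 inoculum:medium mix. Twofold serial dilutions covered 66.7 to 0.1 μg/mL. Plates were shaken at 600 rpm, 30 °C, for 24–48 h. MIC was the lowest concentration with no visible growth. Blank wells served as negative controls.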

Wickerhamomyces anomalus [16] = test: Antimicrobial activity against Pichia anomala DSM6766 assessed as inhibition of microbial growth incubated for 24 to 48 hrs by serial dilution assay; assay type: functional, organism-based; method in brief: as §3
Candida albicans [17] = test: Antimicrobial activity against Candida albicans DSM1665 assessed as inhibition of microbial growth incubated for 24 to 48 hrs by serial dilution assay; assay type: functional, organism-based; method in brief: as §3
Micrococcus luteus [18] = test: Antimicrobial activity against Micrococcus luteus DSM1790 assessed as inhibition of microbial growth incubated for 24 to 48 hrs by serial dilution assay; assay type: functional; method in brief: as §2
Escherichia coli [19] = test: Antimicrobial activity against Escherichia coli DSM1116 assessed as inhibition of microbial growth incubated for 24 to 48 hrs by serial dilution assay; assay type: functional; method in brief: as §2
[20] = system: Chromobacterium violaceum; test: Antimicrobial activity against Chromobacterium violaceum DSM30191 assessed as inhibition of microbial growth incubated for 24 to 48 hrs by serial dilution assay; assay type: functional; method in brief: as §2

GENTAMICIN
42 mg/L: MIC (Pseudomonas aeruginosa [1])

CC1(C)CCC[C@]1(C)c1ccc(C(=O)OCC[C@@](C)(O)CC(=O)O)cc1
67 mg/L: MIC (Mucor hiemalis [7]) | MIC (Bacillus subtilis [9]) | MIC (Staphylococcus aureus [11])
inactive: inhibition (Candida albicans [2]) | inhibition (Pseudomonas aeruginosa [3]) | inhibition (Escherichia coli [4]) | inhibition (Micrococcus luteus [5]) | inhibition [6] | inhibition [8] | inhibition (Wickerhamomyces anomalus [10])
> 10 mg/L: IC50 (L929)

CC1(C)CC(=O)C[C@]1(C)c1ccc(C(=O)OCC[C@@](C)(O)CC(=O)O)cc1
> 10 mg/L: IC50 (L929)
inactive: inhibition (Candida albicans [2]) | inhibition (Pseudomonas aeruginosa [3]) | inhibition (Escherichia coli [4]) | inhibition (Micrococcus luteus [5]) | inhibition (Bacillus subtilis [12]) | inhibition [6] | inhibition (Staphylococcus aureus [13]) | inhibition [8] | inhibition (Wickerhamomyces anomalus [10]) | inhibition (Mucor hiemalis [14])

CC1(C)[C@@H](O)C(=O)C[C@]1(C)c1ccc(C(=O)O)cc1
inactive: inhibition (Candida albicans [2]) | inhibition (Pseudomonas aeruginosa [3]) | inhibition (Escherichia coli [4]) | inhibition (Micrococcus luteus [5]) | inhibition (Bacillus subtilis [12]) | inhibition [6] | inhibition (Staphylococcus aureus [13]) | inhibition [8] | inhibition (Wickerhamomyces anomalus [10]) | inhibition (Mucor hiemalis [14])
> 10 mg/L: IC50 (L929)

CC1(C)CC[C@@H](O)[C@]1(C)c1ccc(C(=O)OCC[C@@](C)(O)CC(=O)O)cc1
67 mg/L: MIC (Staphylococcus aureus [11])
inactive: inhibition (Candida albicans [2]) | inhibition (Pseudomonas aeruginosa [3]) | inhibition (Escherichia coli [4]) | inhibition (Micrococcus luteus [5]) | inhibition (Bacillus subtilis [12]) | inhibition [6] | inhibition [8] | inhibition (Wickerhamomyces anomalus [10]) | inhibition (Mucor hiemalis [14])
2.8 mg/L: IC50 (L929)

NYSTATIN
67 mg/L: MIC (Mucor hiemalis [7]) | MIC (Candida albicans [17])
33.3 mg/L: MIC [15] | MIC (Wickerhamomyces anomalus [16])

CC1(C)CC(=O)C[C@]1(C)C1=CC=C(C(=O)OCC[C@@](C)(O)CC(=O)O)CC1
inactive: inhibition (Candida albicans [2]) | inhibition (Pseudomonas aeruginosa [3]) | inhibition (Escherichia coli [4]) | inhibition (Micrococcus luteus [5]) | inhibition (Bacillus subtilis [12]) | inhibition [6] | inhibition (Staphylococcus aureus [13]) | inhibition [8] | inhibition (Wickerhamomyces anomalus [10]) | inhibition (Mucor hiemalis [14])
> 10 mg/L: IC50 (L929)

CC(O)(COC(=O)c1ccc([C@@]2(C)C[C@H](O)CC2(C)C)cc1)C(=O)O (some centres not stated)
> 10 mg/L: IC50 (L929)
67 mg/L: MIC (Staphylococcus aureus [11])
inactive: inhibition (Candida albicans [2]) | inhibition (Pseudomonas aeruginosa [3]) | inhibition (Escherichia coli [4]) | inhibition (Micrococcus luteus [5]) | inhibition (Bacillus subtilis [12]) | inhibition [6] | inhibition [8] | inhibition (Wickerhamomyces anomalus [10]) | inhibition (Mucor hiemalis [14])

CC1(C)CCC[C@]1(C)c1ccc(C(=O)O)cc1
> 10 mg/L: IC50 (L929)
inactive: inhibition (Candida albicans [2]) | inhibition (Pseudomonas aeruginosa [3]) | inhibition (Escherichia coli [4]) | inhibition (Micrococcus luteus [5]) | inhibition (Bacillus subtilis [12]) | inhibition [6] | inhibition (Staphylococcus aureus [13]) | inhibition [8] | inhibition (Wickerhamomyces anomalus [10])
67 mg/L: MIC (Mucor hiemalis [7])

CN(C)[C@@H]1C(O)=C(C(N)=O)C(=O)[C@@]2(O)C(O)=C3C(=O)c4c(O)cccc4[C@@](C)(O)[C@H]3[C@H](O)[C@@H]12.Cl [OXYTETRACYCLINE HYDROCHLORIDE]
0.42 mg/L: MIC (Micrococcus luteus [18])
0.21 mg/L: MIC (Staphylococcus aureus [11])
0.83 mg/L: MIC (Bacillus subtilis [9]) | MIC (Escherichia coli [19]) | MIC [20]
